From ChEMBL document CHEMBL4330056, “Synthesis and Cytotoxic and Antiviral Profiling of Pyrrolo- and Furo-Fused 7-Deazapurine Ribonucleosides” (J Med Chem, 2018)
The source made the active and inactive calls. The rule behind the calls is not given here.

How the values were obtained:
Human alphaherpesvirus 1 = experiment: Antiviral activity against human herpesvirus 1 HF infected in African green monkey Vero cells assessed as inhibited virus-induced cytopathic effect incubated for 3 days by XTT assay; assay type: functional, organism-based
CCRF-CEM [1] = experiment: Inhibition of RNA synthesis in human CCRF-CEM cells assessed as RNA synthesis level at 5 times IC50 concentration after 24 hrs by BrU incorporation assay (reference value: 49.89%); assay type: functional; design: scale not given: the % may be the effect or the level left
[2] = Metabolic stability in human liver microsomes assessed as compound remaining at 5 umol/L after 60 mins relative to control; assay type: ADME, Microsome; settings: read-out: Stability
In short: (§1)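 Human microsomal fraction; percent compound remaining over time.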

Influenza A virus = experiment: Antiviral activity against Influenza A virus (A/Mexico/4108/2009(H1N1)) infected in MDCK cells assessed as inhibited virus-induced cytopathic effect incubated for 2 days by XTT assay; assay type: functional, organism-based
OCI-AML2 [3] = experiment: Mitochondrial toxicity in human OCI-AML2 cells assessed as inhibition of MT-ND1 gene expression at 1 to 5 times IC50 after 24 to 72 hrs by RT-PCR analysis; assay type: cell-based
In short: (§2)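 Expression of the mitochondrial genes MT-CO2 and MT-ND1 measured.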

[4] = Metabolic stability in human liver microsomes assessed as compound remaining at 5 umol/L after 30 mins relative to control; assay type: ADME, Microsome; settings: read-out: Stability; in short: as §1
[5] = Chemical stability of the compound assessed as compound remaining after 15 mins relative to control; assay type: physicochemical; settings: read-out: Stability
U2OS = experiment: Antiproliferative activity against human U2OS cells after 3 days by MTS assay; assay type: functional, cell-based; settings: 72 h
[6] = Antiproliferative activity against human K562-TAX cells after 3 days by MTS assay; assay type: functional, cell-based; settings: 72 h
[7] = Metabolic stability in human liver microsomes assessed as compound remaining at 5 umol/L after 15 mins relative to control; assay type: ADME, Microsome; settings: read-out: Stability; in short: as §1
OCI-AML2 [8] = experiment: Mitochondrial toxicity in human OCI-AML2 cells assessed as inhibition of MT-CO2 gene expression at 1 to 5 times IC50 after 24 to 72 hrs by RT-PCR analysis; assay type: cell-based; in short: as §2
[9] = Mitochondrial toxicity in human OCI-AML2 cells assessed as reduction in oxidative phosphorylation-based viability after 72 hrs by CellTiterGlo assay; assay type: cell-based
In short: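 OCI-AML2 leukemia cells, which rely on mitochondrial OXPHOS, treated for 3 days in a survival assay; IC50 reported.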

CCRF-CEM [10] = experiment: DNA incorporation activity in human CCRF-CEM assessed as NMP content per microgram of nucleic acid at 4.48 uM after 2.5 hrs by […]; assay type: functional
In short: (§3)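 CCRF-CEM cells exposed to nucleoside for 2.5 h, then harvested at once. RNA and DNA isolated separately and enzymatically digested; nucleoside content of each nucleic acid fraction quantified by HPLC-MS.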

OCI-AML2 [11] = experiment: Mitochondrial toxicity in human OCI-AML2 cells assessed as reduction in CO2 protein expression at 1 to 5 times IC50 after 24 to 72 hrs by Western blot analysis; assay type: cell-based
Adenosine kinase [12] = biological target: T1, Adenosine kinase (Homo sapiens, UniProt P55263); experiment: Drug metabolism in human BJ cells assessed as ADK-mediated compound phosphorylation by measuring parent compound level per 5x10^5 cells at 1 umol/L after 3 hrs by UPLC-MS/MS analysis; assay type: ADME, cell-based; settings: 1 µM
In short: (§4)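 BJ (normal) and HCT116 (malignant) cells exposed to nucleoside at 1 or 10 μmol/L for 1 or 3 h. Intracellular nucleoside and its monophosphate quantified against synthetic monophosphate standards. Values given as pmol per 5 × 10^5 cells.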

Adenosine kinase [13] = biological target: T1, Adenosine kinase; experiment: Drug metabolism in human HCT116 cells assessed as ADK-mediated compound phosphorylation by measuring parent compound level per 5x10^5 cells at 1 umol/L after 1 hr by UPLC-MS/MS analysis; assay type: ADME, cell-based; settings: 1 µM; in short: as §4
Adenosine kinase [14] = biological target: T1, Adenosine kinase; experiment: Drug metabolism in human BJ cells assessed as ADK-mediated compound phosphorylation by measuring parent compound level per 5x10^5 cells at 10 umol/L after 1 hr by UPLC-MS/MS analysis; assay type: ADME, cell-based; settings: 10 µM; in short: as §4
Adenosine kinase [15] = biological target: T1, Adenosine kinase; experiment: Drug metabolism in human BJ cells assessed as ADK-mediated compound phosphorylation by measuring parent compound level per 5x10^5 cells at 10 umol/L after 3 hrs by UPLC-MS/MS analysis; assay type: ADME, cell-based; settings: 10 µM; in short: as §4
CCRF-CEM [16] = experiment: DNA incorporation activity in human CCRF-CEM assessed as dMP content per microgram of nucleic acid at 4.48 uM after 2.5 hrs […]; assay type: functional
Adenosine kinase [17] = biological target: T1, Adenosine kinase; experiment: Drug metabolism in human HCT116 cells assessed as ADK-mediated compound phosphorylation by measuring parent compound level per 5x10^5 cells at 10 umol/L after 1 hr by UPLC-MS/MS analysis; assay type: ADME, cell-based; settings: 10 µM; in short: as §4
OCI-AML2 [18] = experiment: Mitochondrial toxicity in human OCI-AML2 cells assessed as reduction in SDHB protein expression at 1 to 5 times IC50 after 24 to 72 hrs by Western blot analysis; assay type: cell-based
DNA = experiment: Induction of DNA damage in human U2OS cells transfected with 53BP1-GFP fusion gene assessed as increase in number of foci per nucleus at 1 to 5 times IC50 concentration measured at 1 hr intervals for 11 hrs by fluorescence-based assay; assay type: functional, cell-based
In short: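 U2OS osteosarcoma reporter line stably expressing 53BP1-GFP treated up to 11 h, with etoposide as the double-strand-break reference. 53BP1 foci in nuclei imaged by confocal microscopy (40× objective).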

OCI-AML2 [19] = experiment: Mitochondrial toxicity in human OCI-AML2 cells assessed as effect on UQCRC2 protein expression at 1 to 5 times IC50 after 24 to 72 hrs by Western blot analysis; assay type: cell-based
CCRF-CEM [20] = experiment: RNA incorporation activity in human CCRF-CEM assessed as NMP content per microgram of nucleic acid at 4.48 uM after 2.5 hrs […]; assay type: functional
OCI-AML2 [21] = experiment: Mitochondrial toxicity in human OCI-AML2 cells assessed as effect on ATP5A protein expression at 1 to 5 times IC50 after 24 to 72 hrs by Western blot analysis; assay type: cell-based
Adenosine kinase [22] = biological target: T1, Adenosine kinase; experiment: Drug metabolism in human HCT116 cells assessed as ADK-mediated compound phosphorylation by measuring parent compound level per 5x10^5 cells at 10 umol/L after 3 hrs by UPLC-MS/MS analysis; assay type: ADME, cell-based; settings: 10 µM; in short: as §4
Adenosine kinase [23] = biological target: T1, Adenosine kinase; experiment: Drug metabolism in human BJ cells assessed as ADK-mediated compound phosphorylation by measuring parent compound level per 5x10^5 cells at 1 umol/L after 1 hr by UPLC-MS/MS analysis; assay type: ADME, cell-based; settings: 1 µM; in short: as §4
Adenosine kinase [24] = biological target: T1, Adenosine kinase; experiment: Drug metabolism in human HCT116 cells assessed as ADK-mediated compound phosphorylation by measuring parent compound level per 5x10^5 cells at 1 umol/L after 3 hrs by UPLC-MS/MS analysis; assay type: ADME, cell-based; settings: 1 µM; in short: as §4
CCRF-CEM [25] = experiment: DNA incorporation activity in human CCRF-CEM assessed as NMP content per microgram of nucleic acid at 3.52 uM after 2.5 hrs by […]; assay type: functional; in short: as §3
CCRF-CEM [26] = experiment: RNA incorporation activity in human CCRF-CEM assessed as NMP content per microgram of nucleic acid at 3.52 uM after 2.5 hrs by […]; assay type: functional; in short: as §3

T1 sequence (P55263 whole entry): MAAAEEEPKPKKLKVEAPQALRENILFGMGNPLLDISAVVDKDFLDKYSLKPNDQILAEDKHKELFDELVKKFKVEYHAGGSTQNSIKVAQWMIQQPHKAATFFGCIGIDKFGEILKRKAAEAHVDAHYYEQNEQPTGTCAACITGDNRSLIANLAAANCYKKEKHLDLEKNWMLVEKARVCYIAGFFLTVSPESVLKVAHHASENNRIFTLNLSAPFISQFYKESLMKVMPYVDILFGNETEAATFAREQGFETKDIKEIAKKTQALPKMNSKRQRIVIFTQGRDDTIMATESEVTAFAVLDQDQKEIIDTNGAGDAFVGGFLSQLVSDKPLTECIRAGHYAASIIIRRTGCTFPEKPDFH

With `CSc1ncnc2c1c1occc1n2[C@@H]1O[C@H](CO)[C@@H](O)[C@H]1O` the Activity (Human alphaherpesvirus 1) was “inactive”, the Activity (CCRF-CEM [1]) was 6.55% and the remaining at 1 h, 5 µM [2] was 98%. The Activity (Influenza A virus) was “inactive”, the “inhibition (INH)” value (OCI-AML2 [3]) was 50% and the remaining at 0.5 h, 5 µM [4] was 99%. For the same compound, the remaining at 0.25 h [5] was 99%, the IC50 (U2OS) was 340 nM and the IC50 [6] was 2700 nM. For the same compound, the remaining at 0.25 h, 5 µM [7] was 100%, the “inhibition (INH)” value (OCI-AML2 [8]) was 50% and the IC50 at 72 h [9] was 190 nM.

In the case of `Cc1ncnc2c1c1occc1n2[C@@H]1O[C@H](CO)[C@@H](O)[C@H]1O`, the Activity (CCRF-CEM [10]) is reported as 14.3 fmol, the Activity (OCI-AML2 [11]) is reported as “Toxic” and the Drug metabolism (Adenosine kinase [12]) is reported as 247.21 pmol. The Activity (Human alphaherpesvirus 1) was “inactive”, the Activity (CCRF-CEM [1]) was 0.61% and the Drug metabolism (Adenosine kinase [13]) was 27.92 pmol. The remaining at 1 h, 5 µM [2] was 98%, the Activity (Influenza A virus) was “inactive” and the Drug metabolism (Adenosine kinase [14]) was 338.91 pmol. The “inhibition (INH)” value (OCI-AML2 [3]) was 50%, the Drug metabolism (Adenosine kinase [15]) was 464.66 pmol and the remaining at 0.5 h, 5 µM [4] was 99%. The Activity (CCRF-CEM [16]) was 15.4 fmol, the Drug metabolism (Adenosine kinase [17]) was 119.93 pmol and the remaining at 0.25 h [5] was 99%. For the same compound, the Activity (OCI-AML2 [18]) was “Toxic”, the Activity (DNA) was “Active” and the IC50 (U2OS) was 570 nM. The Activity (OCI-AML2 [19]) was “Non-Toxic”, the IC50 [6] was 6930 nM and the remaining at 0.25 h, 5 µM [7] was 100%. The “inhibition (INH)” value (OCI-AML2 [8]) was 50%, the Activity (CCRF-CEM [20]) was 3.4 fmol and the Activity (OCI-AML2 [21]) was “Non-Toxic”. It also gave an IC50 at 72 h [9] of 340 nM, a Drug metabolism (Adenosine kinase [22]) of 177.9 pmol and a Drug metabolism (Adenosine kinase [23]) of 155.12 pmol. For the same compound, the Drug metabolism (Adenosine kinase [24]) was 66.31 pmol.

For `Cc1ncnc2c1c1c(ccn1C)n2[C@@H]1O[C@H](CO)[C@@H](O)[C@H]1O`, the Activity (CCRF-CEM [25]) was 14.1 fmol, the Drug metabolism (Adenosine kinase [12]) was 173.96 pmol and the Activity (Human alphaherpesvirus 1) was “inactive”. For the same compound, the Activity (CCRF-CEM [1]) was 35.91%, the Drug metabolism (Adenosine kinase [13]) was 54.04 pmol and the remaining at 1 h, 5 µM [2] was 97%. The Activity (Influenza A virus) was “inactive”, the Drug metabolism (Adenosine kinase [14]) was 220.71 pmol and the Drug metabolism (Adenosine kinase [15]) was 753.01 pmol. The Activity (CCRF-CEM [26]) was 3.74 fmol, the remaining at 0.5 h, 5 µM [4] was 98% and the Drug metabolism (Adenosine kinase [17]) was 450.1 pmol. For the same compound, the remaining at 0.25 h [5] was 98%, the Activity (DNA) was “Active” and the IC50 (U2OS) was 610 nM. The IC50 [6] was greater than 50000 nM, the remaining at 0.25 h, 5 µM [7] was 99% and the Drug metabolism (Adenosine kinase [22]) was 476.53 pmol. It also gave a Drug metabolism (Adenosine kinase [23]) of 87.1 pmol and a Drug metabolism (Adenosine kinase [24]) of 136.87 pmol.
